Activity calls are given as the source filed them. The rule behind the calls is not given here.
Assays:
[1] = target: Protein kinase C eta type (Homo sapiens, UniProt P24723); test: Inhibition of human PKCeta
[2] = target: Protein kinase C zeta type (Homo sapiens, UniProt Q05513); test: Inhibition of human PKCzeta
[3] = Inhibition of human cAMP-dependent protein kinase
[4] = Inhibition of human cGMP-dependent protein kinase
[5] = Inhibition of human Raf kinase
Casein kinase 2 = Casein kinase 2 (Homo sapiens, UniProt P67870+P68400+P19784+Q8NEV1); test: Inhibition of human casein kinase 2; assay type: protein assay
[6] = target: T1, Protein kinase C beta type (Homo sapiens, UniProt P05771); test: Inhibition of human PKCbeta1
T1 sequence (P05771 whole entry): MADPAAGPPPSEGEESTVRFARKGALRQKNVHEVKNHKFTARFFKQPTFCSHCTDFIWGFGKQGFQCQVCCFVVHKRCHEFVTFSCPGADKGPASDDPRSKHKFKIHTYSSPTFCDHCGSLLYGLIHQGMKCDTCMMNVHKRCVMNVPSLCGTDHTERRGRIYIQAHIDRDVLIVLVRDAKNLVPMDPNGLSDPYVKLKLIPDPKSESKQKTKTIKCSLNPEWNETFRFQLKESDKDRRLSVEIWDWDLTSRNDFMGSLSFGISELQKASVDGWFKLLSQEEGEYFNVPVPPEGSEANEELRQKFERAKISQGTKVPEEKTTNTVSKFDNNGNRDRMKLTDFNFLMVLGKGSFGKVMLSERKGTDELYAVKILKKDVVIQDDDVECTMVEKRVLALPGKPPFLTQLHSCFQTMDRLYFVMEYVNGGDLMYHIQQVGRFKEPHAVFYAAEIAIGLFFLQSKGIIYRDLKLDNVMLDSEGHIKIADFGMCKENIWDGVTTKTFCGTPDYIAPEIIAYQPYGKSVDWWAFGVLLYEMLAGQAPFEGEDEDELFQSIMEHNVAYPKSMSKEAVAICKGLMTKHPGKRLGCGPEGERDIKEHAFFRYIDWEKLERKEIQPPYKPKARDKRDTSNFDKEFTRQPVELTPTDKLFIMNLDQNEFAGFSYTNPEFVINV

[7] = target: T1, Protein kinase C beta type; test: Inhibition of human PKCbeta2
[8] = target: Glycogen synthase kinase-3 beta (Homo sapiens, UniProt P49841); test: Inhibition of human GSK3-beta
Chain of Glycogen synthase kinase-3 beta (P49841 whole entry): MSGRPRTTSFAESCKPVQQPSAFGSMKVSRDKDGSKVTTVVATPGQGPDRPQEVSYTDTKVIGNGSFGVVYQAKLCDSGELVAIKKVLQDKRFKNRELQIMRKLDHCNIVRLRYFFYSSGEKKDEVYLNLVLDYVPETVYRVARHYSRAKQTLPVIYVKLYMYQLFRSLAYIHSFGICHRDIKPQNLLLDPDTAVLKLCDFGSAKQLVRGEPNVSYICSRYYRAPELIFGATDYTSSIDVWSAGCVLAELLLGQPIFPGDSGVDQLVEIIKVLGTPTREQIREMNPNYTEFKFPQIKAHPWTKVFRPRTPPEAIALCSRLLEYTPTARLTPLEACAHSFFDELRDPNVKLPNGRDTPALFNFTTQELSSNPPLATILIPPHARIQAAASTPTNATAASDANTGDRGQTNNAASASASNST

[9] = target: Mitogen-activated protein kinase 3 (Homo sapiens, UniProt P27361); test: Inhibition of human Erk1
Chain of Mitogen-activated protein kinase 3 (P27361 whole entry): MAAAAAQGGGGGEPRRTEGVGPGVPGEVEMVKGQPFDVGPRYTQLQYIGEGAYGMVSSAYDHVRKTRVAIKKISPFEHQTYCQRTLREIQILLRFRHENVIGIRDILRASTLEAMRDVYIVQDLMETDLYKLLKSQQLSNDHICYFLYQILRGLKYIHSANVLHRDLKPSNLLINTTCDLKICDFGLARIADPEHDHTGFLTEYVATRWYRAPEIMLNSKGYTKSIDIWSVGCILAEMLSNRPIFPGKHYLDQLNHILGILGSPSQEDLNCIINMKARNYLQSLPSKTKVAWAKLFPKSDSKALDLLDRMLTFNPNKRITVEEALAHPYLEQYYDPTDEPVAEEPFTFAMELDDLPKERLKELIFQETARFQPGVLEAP

[10] = target: c-Jun N-terminal kinase, JNK (Homo sapiens, UniProt P45983+P53779+P45984); test: Inhibition of human JNK
[11] = target: Protein kinase C alpha type (Homo sapiens, UniProt P17252); test: Inhibition of human PKCalpha
[12] = target: Protein kinase C gamma type (Homo sapiens, UniProt P05129); test: Inhibition of human PKCgamma
[13] = target: Protein kinase C epsilon type (Homo sapiens, UniProt Q02156); test: Inhibition of human PKCepsilon
Chain of Protein kinase C epsilon type (Q02156 whole entry): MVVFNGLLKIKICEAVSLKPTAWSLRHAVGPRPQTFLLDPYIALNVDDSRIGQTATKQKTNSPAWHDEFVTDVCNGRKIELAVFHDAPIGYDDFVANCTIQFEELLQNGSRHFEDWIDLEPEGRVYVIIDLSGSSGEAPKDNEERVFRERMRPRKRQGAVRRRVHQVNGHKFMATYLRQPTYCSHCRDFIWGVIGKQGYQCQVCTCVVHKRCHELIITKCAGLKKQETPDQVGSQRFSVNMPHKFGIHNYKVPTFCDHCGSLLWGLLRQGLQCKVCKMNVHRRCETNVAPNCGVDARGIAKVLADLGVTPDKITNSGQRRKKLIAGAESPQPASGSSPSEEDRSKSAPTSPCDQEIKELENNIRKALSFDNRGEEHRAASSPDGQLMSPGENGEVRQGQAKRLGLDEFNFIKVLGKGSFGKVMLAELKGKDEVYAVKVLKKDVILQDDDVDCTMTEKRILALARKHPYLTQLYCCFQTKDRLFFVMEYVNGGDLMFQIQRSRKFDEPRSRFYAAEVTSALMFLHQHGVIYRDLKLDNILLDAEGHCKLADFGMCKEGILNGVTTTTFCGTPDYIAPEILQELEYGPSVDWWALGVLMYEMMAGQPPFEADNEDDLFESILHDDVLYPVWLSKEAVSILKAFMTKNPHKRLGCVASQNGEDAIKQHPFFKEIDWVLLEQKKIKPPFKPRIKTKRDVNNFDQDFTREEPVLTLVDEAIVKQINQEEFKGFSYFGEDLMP

[14] = Inhibition of human casein kinase 1
[15] = target: Protein kinase C delta type (Homo sapiens, UniProt Q05655); test: Inhibition of human PKCdelta
Chain of Protein kinase C delta type (Q05655 whole entry): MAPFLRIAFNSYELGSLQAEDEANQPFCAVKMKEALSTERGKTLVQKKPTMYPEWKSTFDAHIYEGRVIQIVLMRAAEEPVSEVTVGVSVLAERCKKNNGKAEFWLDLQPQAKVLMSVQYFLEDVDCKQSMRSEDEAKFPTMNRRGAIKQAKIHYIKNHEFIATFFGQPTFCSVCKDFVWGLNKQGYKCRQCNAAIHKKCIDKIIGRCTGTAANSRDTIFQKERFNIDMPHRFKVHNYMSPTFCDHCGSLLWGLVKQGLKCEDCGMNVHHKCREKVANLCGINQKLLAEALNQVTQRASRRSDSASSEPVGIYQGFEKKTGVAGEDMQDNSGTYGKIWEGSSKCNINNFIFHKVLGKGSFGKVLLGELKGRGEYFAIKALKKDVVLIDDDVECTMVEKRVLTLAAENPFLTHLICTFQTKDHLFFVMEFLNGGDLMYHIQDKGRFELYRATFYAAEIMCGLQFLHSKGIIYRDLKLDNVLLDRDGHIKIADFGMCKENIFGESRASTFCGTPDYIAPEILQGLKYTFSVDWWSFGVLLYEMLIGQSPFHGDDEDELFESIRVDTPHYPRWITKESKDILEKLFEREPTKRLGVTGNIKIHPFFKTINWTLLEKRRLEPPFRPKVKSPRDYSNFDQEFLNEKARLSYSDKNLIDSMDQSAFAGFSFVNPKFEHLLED

[16] = Inhibition of human v-abl
[17] = target: Cyclin-dependent kinase 4/cyclin D1 (Homo sapiens, UniProt P11802); test: Inhibition of human cdk4/cyclin D1; assay type: protein-complex assay
Chain of Cyclin-dependent kinase 4/cyclin D1 (P11802 whole entry): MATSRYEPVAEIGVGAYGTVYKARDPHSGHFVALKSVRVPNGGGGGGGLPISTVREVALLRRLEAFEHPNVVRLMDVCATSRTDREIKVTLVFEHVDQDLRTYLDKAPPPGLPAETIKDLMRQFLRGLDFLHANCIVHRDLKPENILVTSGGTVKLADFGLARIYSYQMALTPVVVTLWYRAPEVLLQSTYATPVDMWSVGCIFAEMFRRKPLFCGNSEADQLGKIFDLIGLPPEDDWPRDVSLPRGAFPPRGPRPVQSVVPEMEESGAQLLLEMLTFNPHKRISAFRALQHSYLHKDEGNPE
Chain of Cyclin-dependent kinase 4/cyclin D1 (P24385 whole entry, further chain): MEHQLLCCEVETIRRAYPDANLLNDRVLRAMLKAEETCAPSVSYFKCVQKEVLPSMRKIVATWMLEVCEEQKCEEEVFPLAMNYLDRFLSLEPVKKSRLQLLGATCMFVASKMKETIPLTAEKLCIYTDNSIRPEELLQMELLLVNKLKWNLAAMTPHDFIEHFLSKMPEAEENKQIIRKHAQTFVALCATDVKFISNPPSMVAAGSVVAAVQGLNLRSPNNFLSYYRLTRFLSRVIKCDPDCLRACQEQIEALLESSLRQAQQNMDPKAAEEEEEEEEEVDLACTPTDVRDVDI

Cdc2 [18] = target: T2, Cdc2 (Patiria pectinifera, UniProt Q17066); test: Inhibition of starfish cdc2/cyclin B assessed as [32P] incorporation in histone H1 from 150 µM [gamma32P]ATP
T2 sequence (Q17066 whole entry): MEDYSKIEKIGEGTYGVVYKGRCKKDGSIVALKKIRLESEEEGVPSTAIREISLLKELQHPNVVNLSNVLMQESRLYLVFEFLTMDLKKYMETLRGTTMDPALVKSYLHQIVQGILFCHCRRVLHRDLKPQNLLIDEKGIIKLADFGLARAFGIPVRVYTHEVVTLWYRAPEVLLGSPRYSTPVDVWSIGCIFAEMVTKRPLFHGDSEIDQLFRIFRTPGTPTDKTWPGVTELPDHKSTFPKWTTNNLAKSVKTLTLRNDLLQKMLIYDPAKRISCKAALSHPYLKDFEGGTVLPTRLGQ

NCI-H522 = test: Growth inhibition human NCI-H522 cells; assay type: functional
Cdc2 [19] = target: T2, Cdc2; test: Inhibition of starfish cdc2/cyclin B assessed as [32P] incorporation in histone H1 from 1.5 mM [gamma32P]ATP
[20] = target: T3, Cyclin-dependent kinase 1 (Saccharomyces cerevisiae S288c, UniProt P00546); test: Inhibition of Saccharomyces cerevisiae cdc28
T3 sequence (P00546 whole entry): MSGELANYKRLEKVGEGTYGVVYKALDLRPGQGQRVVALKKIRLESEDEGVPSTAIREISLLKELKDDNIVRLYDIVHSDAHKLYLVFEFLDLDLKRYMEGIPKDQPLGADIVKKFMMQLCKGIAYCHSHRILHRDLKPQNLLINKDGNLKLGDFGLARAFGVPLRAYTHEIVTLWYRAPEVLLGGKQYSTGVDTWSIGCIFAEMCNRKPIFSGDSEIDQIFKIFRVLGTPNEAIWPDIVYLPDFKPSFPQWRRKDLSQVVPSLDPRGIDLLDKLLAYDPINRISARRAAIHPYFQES

[21] = target: Cyclin-dependent kinase 5/CDK5 activator 1 (Homo sapiens, UniProt Q00535); test: Inhibition of human cdk5/p35; assay type: protein-complex assay
[22] = Growth inhibition human NCI60 cells; assay type: functional
[23] = target: T4, Cyclin-dependent kinase 2 (Homo sapiens, UniProt P24941); test: Inhibition of human cdk2/cyclin A
KM12 = test: Growth inhibition human KM12 cells; assay type: functional
[24] = target: T4, Cyclin-dependent kinase 2; test: Inhibition of human cdk2/cyclin E
Insulin receptor = Insulin receptor (Homo sapiens, UniProt P06213); test: Inhibition of human insulin receptor
[25] = target: T3, Cyclin-dependent kinase 1; test: Inhibition of yeast W303 cdc28 phosphorylation assessed as [32P] incorporation in histone H1 from [gamma32P]ATP by scintillation counting
Saccharomyces cerevisiae [26] = test: Growth inhibition of delta snq2, delta pdr5 and delta erg6 knock out yeast YRP1 assessed as induction of uniform arrest morphology; assay type: functional, organism-based
[27] = target: Serine/threonine-protein kinase CAK1 (Saccharomyces cerevisiae S288c, UniProt P43568); test: Inhibition of yeast W303 Cak1 phosphorylation assessed as [32P] incorporation in histone H1 from [gamma32P]ATP by scintillation counting
[28] = target: Cyclin-dependent protein kinase PHO85 (Saccharomyces cerevisiae S288c, UniProt P17157); test: Inhibition of yeast W303 Pho85 phosphorylation assessed as [32P] incorporation in histone H1 from [gamma32P]ATP by scintillation counting
Saccharomyces cerevisiae [29] = test: Increase in HSP12 mRNA level in delta snq2, delta pdr5 and delta erg6 knock out yeast YRP1 at 25 µM after 2 hrs by high-density oligonucleotide array; assay type: functional, organism-based
Method in brief: (§1)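 Drug-sensitized S. cerevisiae cultures grown to late logarithmic phase, then exposed to 25 μM inhibitor for 2 h. Polyadenylated mRNA isolated, converted to biotin-labeled cRNA and hybridized to a set of four high-density arrays carrying more than 260,000 25-nucleotide oligomers. Transcripts scored as changed when they shifted more than twofold in triplicate hybridizations for each of two independent experiments.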

Saccharomyces cerevisiae [30] = test: Increase in PHO84 mRNA level in delta snq2, delta pdr5 and delta erg6 knock out yeast YRP1 at 25 µM after 2 hrs by high-density oligonucleotide array; assay type: functional, organism-based; method in brief: as §1
Saccharomyces cerevisiae [31] = test: Growth inhibition of delta snq2, delta pdr5 and delta erg6 knock out yeast YRP1 after 2 hrs; assay type: functional
Saccharomyces cerevisiae [32] = test: Increase in UB14 mRNA level in delta snq2, delta pdr5 and delta erg6 knock out yeast YRP1 at 25 µM after 2 hrs by high-density oligonucleotide array; assay type: functional, organism-based; method in brief: as §1
Saccharomyces cerevisiae [33] = test: Increase in PHO8 mRNA level in delta snq2, delta pdr5 and delta erg6 knock out yeast YRP1 at 25 µM after 2 hrs by high-density oligonucleotide array; assay type: functional, organism-based; method in brief: as §1
Saccharomyces cerevisiae [34] = test: Increase in PHO5 mRNA level in delta snq2, delta pdr5 and delta erg6 knock out yeast YRP1 at 25 µM after 2 hrs by high-density oligonucleotide array; assay type: functional, organism-based; method in brief: as §1
Saccharomyces cerevisiae [35] = test: Increase in PCL5 mRNA level in delta snq2, delta pdr5 and delta erg6 knock out yeast YRP1 at 25 µM after 2 hrs by high-density oligonucleotide array; assay type: functional, organism-based; method in brief: as §1
Saccharomyces cerevisiae [36] = test: Growth inhibition of delta snq2, delta pdr5 and delta erg6 knock out yeast YRP1 assessed as synchronization by FACS analysis; assay type: functional, organism-based
Saccharomyces cerevisiae [37] = test: Increase in YBR296c mRNA level in delta snq2, delta pdr5 and delta erg6 knock out yeast YRP1 at 25 µM after 2 hrs by high-density oligonucleotide array; assay type: functional, organism-based; conditions: 25 M; method in brief: as §1
Saccharomyces cerevisiae [38] = test: Increase in CTT1 mRNA level in delta snq2, delta pdr5 and delta erg6 knock out yeast YRP1 at 25 µM after 2 hrs by high-density oligonucleotide array; assay type: functional, organism-based; conditions: 25 M; method in brief: as §1
Saccharomyces cerevisiae [39] = test: Increase in PHO80 mRNA level in delta snq2, delta pdr5 and delta erg6 knock out yeast YRP1 at 25 µM after 2 hrs by high-density oligonucleotide array; assay type: functional, organism-based; method in brief: as §1
[40] = target: Serine/threonine-protein kinase KIN28 (Saccharomyces cerevisiae S288c, UniProt P06242); test: Inhibition of yeast W303 Kin28 phosphorylation assessed as [32P] incorporation in histone H1 from [gamma32P]ATP by scintillation counting
Saccharomyces cerevisiae [41] = test: Increase in PHO81 mRNA level in delta snq2, delta pdr5 and delta erg6 knock out yeast YRP1 at 25 µM after 2 hrs by high-density oligonucleotide array; assay type: functional, organism-based; conditions: 25 M; method in brief: as §1
[42] = target: Meiotic mRNA stability protein kinase SSN3 (Saccharomyces cerevisiae S288c, UniProt P39073); test: Inhibition of yeast W303 Srb10 phosphorylation assessed as [32P] incorporation in histone H1 from [gamma32P]ATP by scintillation counting
[43] = target: Cyclin-dependent kinase 1/cyclin B1 (Homo sapiens, UniProt P06493); test: Inhibition of human cdc2/cyclin B assessed as [32P] incorporation in histone H1 from [gamma32P]ATP; assay type: protein-complex assay
MRC5 [44] = test: Cell cycle arrest in human MRC5 cells assessed as accumulation at G1/S phase at low concentration after 18 hrs by FACS analysis; assay type: functional, cell-based
MRC5 [45] = test: Cell cycle arrest in human MRC5 cells assessed as accumulation at G2/M phase at high concentration after 18 hrs by FACS analysis; assay type: functional, cell-based
MRC5 [46] = test: Cell cycle arrest in human MRC5 cells assessed as accumulation at G1/S phase at high concentration after 18 hrs by FACS analysis; assay type: functional, cell-based

Chain of Protein kinase C eta type (P24723 whole entry): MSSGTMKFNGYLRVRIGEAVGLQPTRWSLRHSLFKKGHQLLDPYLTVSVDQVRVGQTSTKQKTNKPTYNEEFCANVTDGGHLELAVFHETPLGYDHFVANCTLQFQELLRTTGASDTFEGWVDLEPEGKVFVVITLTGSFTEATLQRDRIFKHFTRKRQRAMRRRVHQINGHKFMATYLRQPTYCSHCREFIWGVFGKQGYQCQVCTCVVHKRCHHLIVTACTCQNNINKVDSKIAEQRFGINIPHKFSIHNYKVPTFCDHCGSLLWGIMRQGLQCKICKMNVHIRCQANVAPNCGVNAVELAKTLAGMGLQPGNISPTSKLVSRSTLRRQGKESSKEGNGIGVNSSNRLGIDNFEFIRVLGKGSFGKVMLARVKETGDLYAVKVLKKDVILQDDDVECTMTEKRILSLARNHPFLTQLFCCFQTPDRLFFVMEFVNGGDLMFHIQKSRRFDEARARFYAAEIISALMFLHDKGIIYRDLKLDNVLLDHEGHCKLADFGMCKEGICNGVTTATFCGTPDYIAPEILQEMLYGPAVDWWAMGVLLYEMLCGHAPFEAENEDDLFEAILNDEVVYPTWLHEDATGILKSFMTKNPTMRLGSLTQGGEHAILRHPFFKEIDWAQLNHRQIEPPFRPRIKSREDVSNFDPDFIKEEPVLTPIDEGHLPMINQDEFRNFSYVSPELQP

SMILES	IC50 [1] [µM]	IC50 [2] [µM]	IC50 [3] [µM]	IC50 [4] [µM]	IC50 [5] [µM]	IC50 (Casein kinase 2) [µM]	IC50 [6] [µM]	IC50 [7] [µM]	IC50 [8] [µM]	IC50 [9] [µM]	IC50 [10] [µM]	IC50 [11] [µM]	IC50 [12] [µM]	IC50 [13] [µM]	IC50 [14] [µM]	IC50 [15] [µM]	IC50 [16] [µM]	IC50 [17] [µM]	other results
CC(C)[C@H](CO)Nc1nc(Nc2ccc(C(=O)O)c(Cl)c2)c2ncn(C(C)C)c2n1 [PURVALANOL B]	> 100	> 100	3.8	> 100	> 10	> 10	> 100	> 100	> 10	3.33	> 10	> 100	> 100	> 100	> 3.33	> 100	> 100	> 10	–
CC(C)[C@H](CO)Nc1nc(Nc2cccc(Cl)c2)c2ncn(C(C)C)c2n1 [PURVALANOLA]	> 100	> 100	9	> 10	> 1	> 10	> 10	> 10	> 10	9	> 1	> 10	> 10	> 100	> 3.33	> 100	> 10	0.85	IC50 (Cdc2 [18]): 0.04 µM; GI50 (NCI-H522): 0.347 µM; IC50 (Cdc2 [19]): 0.5 µM; IC50 [20]: 0.08 µM; IC50 [21]: 0.075 µM; GI50 [22]: 2 µM; IC50 [23]: 0.07 µM; GI50 (KM12): 0.076 µM; IC50 [24]: 0.035 µM; IC50 (Insulin receptor): 5 µM
CC(C)n1cnc2c(N(C)c3cccc(Cl)c3)nc(NCCO)nc21	–	–	–	–	–	–	–	–	–	–	–	–	–	–	–	–	–	–	IC50 [25]: > 500 µM; Activity (Saccharomyces cerevisiae [26]): inactive; IC50 [27]: > 500 µM; IC50 [28]: > 500 µM; Activity (Saccharomyces cerevisiae [29]): inactive; Activity (Saccharomyces cerevisiae [30]): inactive; GI50 (Saccharomyces cerevisiae [31]): 200 µM; Activity (Saccharomyces cerevisiae [32]): inactive; Activity (Saccharomyces cerevisiae [33]): inactive; Activity (Saccharomyces cerevisiae [34]): inactive; Activity (Saccharomyces cerevisiae [35]): inactive; Activity (Saccharomyces cerevisiae [36]): inactive; Activity (Saccharomyces cerevisiae [37]): inactive; Activity (Saccharomyces cerevisiae [38]): inactive; Activity (Saccharomyces cerevisiae [39]): inactive; IC50 [40]: > 500 µM; Activity (Saccharomyces cerevisiae [41]): inactive; IC50 [42]: > 500 µM
CC(C)n1cnc2c(Nc3cccc(Cl)c3)nc(NCCO)nc21	–	–	–	–	–	–	–	–	–	–	–	–	–	–	–	–	–	–	IC50 [43]: 0.34 µM
COc1ccc(CNc2nc(N(CCO)CCO)nc3c2ncn3C(C)C)cc1	–	–	–	–	–	–	–	–	–	–	–	–	–	–	–	–	–	–	Activity (MRC5 [44]): Active; Activity (MRC5 [45]): Active; Activity (MRC5 [46]): Active

From ChEMBL document CHEMBL1153829, “Exploiting chemical libraries, structure, and genomics in the search for kinase inhibitors” (Science, 1998)
